Data from ChEMBL document CHEMBL1153575, “Synthesis and in vitro anticancer activity of 2,4-azolidinedione-acetic acids derivatives” (2009).

Legend:
Type in all cases: functional
NCI-H460 = assay: Cytotoxicity against human NCI-H460 cells assessed as cell growth at 100 uM after 48 hrs by sulforhodamine B assay; conditions: NCI-H460, 48 h, read-out: Activity
How it was run: (§1)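 Primary one-dose screen on a three-line panel (MCF7 breast, NCI-H460 lung, SF-268 CNS) at 10^-4 M. Cells were preincubated 24–48 h before a single addition of the agent, followed by 48 h incubation. Endpoint was SRB protein staining, reported as percent growth versus untreated controls.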

MCF7 = assay: Cytotoxicity against human MCF7 cells assessed as cell growth at 100 uM after 48 hrs by sulforhodamine B assay; conditions: MCF7, 48 h, read-out: Activity; how it was run: as §1
SF-268 = assay: Cytotoxicity against human SF268 cells assessed as cell growth at 100 uM after 48 hrs by sulforhodamine B assay; conditions: SF-268, 48 h, read-out: Activity; how it was run: as §1
CCRF-CEM = assay: Growth inhibition of human CCRF-CEM cells after 48 hrs by sulforhodamine B assay; conditions: for TGI: read-out: pTGI (converted)
How it was run: (§2)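 Five-concentration assay in about 60 human tumour lines, using 10-fold dilutions from 10^-4 to 10^-8 M with 48 h continuous exposure and an SRB protein endpoint. Percent growth at each level comes from time-zero, untreated-control and treated absorbances. GI50 is 50% lower net protein increase than control. Values beyond the tested range are given as greater or less than the extreme concentration.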

HOP-92 = assay: Growth inhibition of human HOP92 cells after 48 hrs by sulforhodamine B assay; conditions: HOP-92, 48 h; for TGI: read-out: pTGI (converted); how it was run: as §2
NCI-H226 = assay: Growth inhibition of human NCI-H226 cells after 48 hrs by sulforhodamine B assay; conditions: NCI-H226, 48 h; for CC50: read-out: pLC50 (the source's name) (converted); for TGI: read-out: pTGI (converted); how it was run: as §2
[1] = Growth inhibition of human 786-O cells after 48 hrs by sulforhodamine B assay; conditions: 786-0, 48 h; for CC50: read-out: pLC50 (the source's name) (converted); for TGI: read-out: pTGI (converted); how it was run: as §2
MDA-MB-231 = assay: Growth inhibition of human MDA-MB-231 cells after 48 hrs by sulforhodamine B assay; conditions: MDA-MB-231, 48 h; for TGI: read-out: pTGI (converted); how it was run: as §2
[2] = Growth inhibition of human Hs 578T cells after 48 hrs by sulforhodamine B assay; conditions: for CC50: read-out: pLC50 (the source's name) (converted); for TGI: read-out: pTGI (converted); how it was run: as §2
SR = assay: Growth inhibition of human SR cells after 48 hrs by sulforhodamine B assay; how it was run: as §2
U-251 = assay: Growth inhibition of human U251 cells after 48 hrs by sulforhodamine B assay; conditions: U-251, 48 h; how it was run: as §2
SK-OV-3 = assay: Growth inhibition of human SKOV3 cells after 48 hrs by sulforhodamine B assay; conditions: SK-OV-3, 48 h; how it was run: as §2
SF-295 = assay: Growth inhibition of human SF295 cells after 48 hrs by sulforhodamine B assay; conditions: SF-295, 48 h; how it was run: as §2
SNB-75 = assay: Growth inhibition of human SNB75 cells after 48 hrs by sulforhodamine B assay; conditions: SNB-75, 48 h; how it was run: as §2
MOLT-4 = assay: Growth inhibition of human MOLT4 cells after 48 hrs by sulforhodamine B assay; conditions: MOLT-4, 48 h; how it was run: as §2
RPMI-8226 = assay: Growth inhibition of human RPMI8226 cells after 48 hrs by sulforhodamine B assay; conditions: RPMI-8226, 48 h; how it was run: as §2
A549 = assay: Growth inhibition of human A549 cells after 48 hrs by sulforhodamine B assay; conditions: A549, 48 h; how it was run: as §2
HOP-62 = assay: Growth inhibition of human HOP62 cells after 48 hrs by sulforhodamine B assay; conditions: HOP-62, 48 h; how it was run: as §2
HCT-116 = assay: Growth inhibition of human HCT116 cells after 48 hrs by sulforhodamine B assay; conditions: HCT-116, 48 h; how it was run: as §2
M14 = assay: Growth inhibition of human M14 cells after 48 hrs by sulforhodamine B assay; conditions: M14, 48 h; how it was run: as §2
ACHN = assay: Growth inhibition of human ACHN cells after 48 hrs by sulforhodamine B assay; how it was run: as §2
SN12C = assay: Growth inhibition of human SN12C cells after 48 hrs by sulforhodamine B assay; how it was run: as §2
[3] = read-out: pLC50 (the source's name) (converted)

Structure (SMILES): O=C(/C=C1\SC(=O)N(CC(=O)Nc2cccc(C(F)(F)F)c2)C1=O)Nc1ccc(Cl)cc1
- growth at 100 µM (NCI-H460): 108%
- growth at 100 µM (MCF7): 103%
- growth at 100 µM (SF-268): 100%

Structure (SMILES): O=C(CN1C(=O)S/C(=C/c2ccc(Cl)cc2)C1=O)Nc1cccc(C(F)(F)F)c1
- growth at 100 µM (NCI-H460): 99%
- growth at 100 µM (MCF7): 100%
- growth at 100 µM (SF-268): 110%

Structure (SMILES): COc1ccc(/C=C2/NC(=O)N(CC(=O)Nc3cc(C(F)(F)F)ccc3Cl)C2=O)cc1
- GI50 (CCRF-CEM): 21.9 µM
- LC50 (CCRF-CEM): > 100 µM
- TGI (CCRF-CEM): > 100 µM
- GI50 (HOP-92): 6.03 µM
- LC50 (HOP-92): 69.2 µM
- TGI (HOP-92): 24 µM
- GI50 (NCI-H226): 26.3 µM
- CC50 (NCI-H226): > 100 µM
- TGI (NCI-H226): > 100 µM
- GI50 [1]: 21.9 µM
- CC50 [1]: > 100 µM
- TGI [1]: > 100 µM
- GI50 (MDA-MB-231): 15.8 µM
- LC50 (MDA-MB-231): > 100 µM
- TGI (MDA-MB-231): > 100 µM
- GI50 [2]: 18.6 µM
- CC50 [2]: > 100 µM
- TGI [2]: 91.2 µM
- GI50 (SR): 7.24 µM
- LC50 (SR): 49 µM
- TGI (SR; read-out: pTGI (converted)): 20 µM
- GI50 (U-251): 9.33 µM
- LC50 (U-251): > 100 µM
- TGI (U-251; read-out: pTGI (converted)): 63.1 µM
- GI50 (SK-OV-3): 19.5 µM
- LC50 (SK-OV-3): > 100 µM
- TGI (SK-OV-3; read-out: pTGI (converted)): 81.3 µM
- GI50 (SF-295): 30.9 µM
- CC50 (SF-295; [3]): > 100 µM
- TGI (SF-295; read-out: pTGI): > 100 µM
- GI50 (SNB-75): 2.69 µM
- CC50 (SNB-75; [3]): > 100 µM
- TGI (SNB-75; read-out: pTGI (converted)): 16.6 µM

Structure (SMILES): O=C(CN1C(=O)N/C(=C/c2ccc(Cl)cc2)C1=O)Nc1cccc(C(F)(F)F)c1
- growth at 100 µM (NCI-H460): 4%
- growth at 100 µM (MCF7): 58%
- growth at 100 µM (SF-268): 100%
- GI50 (CCRF-CEM): 13.5 µM
- LC50 (CCRF-CEM): > 100 µM
- TGI (CCRF-CEM): > 100 µM
- GI50 (MOLT-4): 2.51 µM
- CC50 (MOLT-4; [3]): > 100 µM
- TGI (MOLT-4; read-out: pTGI (converted)): > 100 µM
- GI50 (RPMI-8226): 0.01 µM
- LC50 (RPMI-8226): 28.2 µM
- TGI (RPMI-8226; read-out: pTGI (converted)): 6.92 µM
- GI50 (A549): 10.7 µM
- CC50 (A549; [3]): > 100 µM
- TGI (A549; read-out: pTGI): > 100 µM
- GI50 (HOP-62): 12.6 µM
- LC50 (HOP-62): 69.2 µM
- TGI (HOP-62; read-out: pTGI (converted)): 29.5 µM
- GI50 (HOP-92): 5.37 µM
- LC50 (HOP-92): > 100 µM
- TGI (HOP-92): 28.8 µM
- GI50 (NCI-H226): 13.2 µM
- CC50 (NCI-H226): > 100 µM
- TGI (NCI-H226): 46.8 µM
- GI50 (HCT-116): 13.8 µM
- LC50 (HCT-116): > 100 µM
- TGI (HCT-116; read-out: pTGI (converted)): 66.1 µM
- GI50 (M14): 14.5 µM
- CC50 (M14; [3]): > 100 µM
- TGI (M14; read-out: pTGI): > 100 µM
- GI50 [1]: 13.8 µM
- CC50 [1]: 89.1 µM
- TGI [1]: 35.5 µM
- GI50 (ACHN): 14.5 µM
- CC50 (ACHN; [3]): 56.2 µM
- TGI (ACHN; read-out: pTGI (converted)): 28.8 µM
- GI50 (SN12C): 12 µM
- LC50 (SN12C): 100 µM
- TGI (SN12C; read-out: pTGI (converted)): 34.7 µM
- GI50 (MDA-MB-231): 4.57 µM
- LC50 (MDA-MB-231): > 100 µM
- TGI (MDA-MB-231): 22.9 µM
- GI50 [2]: 10.5 µM
- CC50 [2]: > 100 µM
- TGI [2]: 77.6 µM

Structure (SMILES): O=C(CN1C(=O)N/C(=C\c2ccc(F)cc2)C1=O)Nc1ccccc1C(F)(F)F
- growth at 100 µM (NCI-H460): 119%
- growth at 100 µM (MCF7): 87%
- growth at 100 µM (SF-268): 100%
